Measured values as given in ChEMBL document CHEMBL4261600 (Eur J Med Chem, 2018).

How the values were obtained:
[1] = organism: Homo sapiens; assay: Selectivity ratio of IC50 for recombinant full length His-tagged human CDK8/CyclinC to IC50 for recombinant full length His-tagged human CDK9/CyclinT1
[2] = target: Testis-specific serine/threonine-protein kinase 1 (Homo sapiens) (UniProt Q9BXA7); assay: Binding affinity to wild-type human full length TSSK1B (M1 to Q367 residues) expressed in bacterial expression system assessed as remaining unbound target protein level at 1000 nM by Kinomescan method relative to control
Summary of the method: (§1)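 KINOMEscan competition binding profile across a panel of 468 kinases and mutants, with the inhibitor tested at a single concentration of 1 μM. Binding is reported as percent of control, meaning signal relative to a DMSO control.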

[3] = target: Serine/threonine-protein kinase Nek6 (Homo sapiens) (UniProt Q9HC98); assay: Binding affinity to wild-type human full length NEK6 (M8 to T313 residues) expressed in bacterial expression system assessed as remaining unbound target protein level at 1000 nM by Kinomescan method relative to control; summary of the method: as §1
[4] = target: Ribosomal protein S6 kinase alpha-2 (Homo sapiens) (UniProt Q15349); assay: Binding affinity to wild-type human partial length C-terminal RSK3 kinase domain 2 (V403 to K700 residues) expressed in bacterial expression system assessed as remaining unbound target protein level at 1000 nM by Kinomescan method relative to control
Summary of the method: (§2)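 Profiled in a KINOMEscan binding panel with the inhibitor at a single concentration of 1 μM. Binding to each kinase was read out as percent of control, relative to a DMSO control. Strong binders were defined as those with a percent control value below 1.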

[5] = tested on: eIF-2-alpha kinase GCN2 (Homo sapiens), Q9P2K8 [S808G]; assay: Binding affinity to wild-type human partial length GCN2 kinase domain 2 (R585 to T1018 residues) S808G mutant expressed in bacterial expression system assessed as remaining unbound target protein level at 1000 nM by Kinomescan method relative to control
[6] = tested on: Receptor-type tyrosine-protein kinase FLT3 (Homo sapiens), P36888 [R834Q]; assay: Binding affinity to human partial length FLT3 R834Q mutant (V592 to Y969 residues) expressed in mammalian expression system assessed as remaining unbound target protein level at 1000 nM by Kinomescan method relative to control
Summary of the method: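 KINOMEscan competition-binding profiling across the panel of 468 kinases and mutants, with inhibitor tested at 1 μM. Binding is expressed as percent of control, with DMSO as the reference control.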

[7] = target: Homeodomain-interacting protein kinase 3 (Homo sapiens) (UniProt Q9H422); assay: Binding affinity to wild-type human partial length HIPK3 (M153 to N562 residues) expressed in mammalian expression system assessed as remaining unbound target protein level at 1000 nM by Kinomescan method relative to control
Summary of the method: (§3)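 KINOMEscan binding panel of 468 kinases/mutants. Inhibitor was tested at a single concentration of 1 μM. Binding is reported as percent of control, defined relative to a DMSO control.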

[8] = target: Tyrosine-protein kinase Fes/Fps (Homo sapiens) (UniProt P07332); assay: Binding affinity to wild-type human partial length FES (I527 to R822 residues) expressed in bacterial expression system assessed as remaining unbound target protein level at 1000 nM by Kinomescan method relative to control; summary of the method: as §3
[9] = target: Serine/threonine-protein kinase TAO1 (Homo sapiens) (UniProt Q7L7X3); assay: Binding affinity to wild-type human partial length TAOK1 (M1 to A320 residues) expressed in mammalian expression system assessed as remaining unbound target protein level at 1000 nM by Kinomescan method relative to control
[10] = target: Protein kinase C epsilon type (Homo sapiens) (UniProt Q02156); assay: Binding affinity to wild-type human partial length PRKCE (A378 to P737 residues) expressed in mammalian expression system assessed as remaining unbound target protein level at 1000 nM by Kinomescan method relative to control
[11] = target: Casein kinase I isoform alpha (Homo sapiens) (UniProt P48729); assay: Binding affinity to wild-type human partial length CSNK1A1 (M1 to L450 residues) expressed in mammalian expression system assessed as remaining unbound target protein level at 1000 nM by Kinomescan method relative to control; summary of the method: as §1
[12] = target: Phosphatidylinositol 5-phosphate 4-kinase type-2 beta (Homo sapiens) (UniProt P78356); assay: Binding affinity to wild-type human full length PIP5K2B (M1 to T416 residues) expressed in bacterial expression system assessed as remaining unbound target protein level at 1000 nM by Kinomescan method relative to control; summary of the method: as §2
[13] = target: Calcium/calmodulin-dependent protein kinase type II subunit delta (Homo sapiens) (UniProt Q13557); assay: Binding affinity to wild-type human partial length CAMK2D (M1 to E329 residues) expressed in bacterial expression system assessed as remaining unbound target protein level at 1000 nM by Kinomescan method relative to control; summary of the method: as §2
[14] = Clearance in beagle dog at 2 mg/kg, iv by LC-MS/MS analysis; format: ADME, organism-based, Canis lupus familiaris; conditions: in vivo
[15] = target: Dual specificity tyrosine-phosphorylation-regulated kinase 1A (Homo sapiens) (UniProt Q13627); assay: Binding affinity to wild-type human partial length DYRK1A (H129 to S509 residues) expressed in mammalian expression system assessed as remaining unbound target protein level at 1000 nM by Kinomescan method relative to control; summary of the method: as §3
[16] = target: Tyrosine-protein kinase TXK (Homo sapiens) (UniProt P42681); assay: Binding affinity to wild-type human partial length TXK (L238 to W527 residues) expressed in bacterial expression system assessed as remaining unbound target protein level at 1000 nM by Kinomescan method relative to control
[17] = target: Serine/threonine-protein kinase N2 (Homo sapiens) (UniProt Q16513); assay: Binding affinity to wild-type human partial length PKN2 (E634 to C984 residues) expressed in bacterial expression system assessed as remaining unbound target protein level at 1000 nM by Kinomescan method relative to control
[18] = target: Serine/threonine-protein kinase RIO1 (Homo sapiens) (UniProt Q9BRS2); assay: Binding affinity to wild-type human full length RIOK1 (M1 to K568 residues) expressed in bacterial expression system assessed as remaining unbound target protein level at 1000 nM by Kinomescan method relative to control; summary of the method: as §2
[19] = target: Interferon-induced, double-stranded RNA-activated protein kinase (Homo sapiens) (UniProt P19525); assay: Binding affinity to wild-type human partial length PRKR (F247 to C551 residues) expressed in bacterial expression system assessed as remaining unbound target protein level at 1000 nM by Kinomescan method relative to control
[20] = target: Cyclin-dependent kinase 7 (Homo sapiens) (UniProt P50613); assay: Binding affinity to wild-type human full length CDK7 (M1 to L344 residues) expressed in mammalian expression system assessed as remaining unbound target protein level at 1000 nM by Kinomescan method relative to control
Summary of the method: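 KINOMEscan competitive binding profile at 1 μM inhibitor. Remaining target binding reported as percent of DMSO control.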

[21] = target: Serine/threonine-protein kinase SIK1 (Homo sapiens) (UniProt P57059); assay: Binding affinity to wild-type human partial length SIK (M1 to Y304 residues) expressed in bacterial expression system assessed as remaining unbound target protein level at 1000 nM by Kinomescan method relative to control

Sequence of Serine/threonine-protein kinase TAO1 (Homo sapiens) (Q7L7X3 whole entry, the tested form may be a part): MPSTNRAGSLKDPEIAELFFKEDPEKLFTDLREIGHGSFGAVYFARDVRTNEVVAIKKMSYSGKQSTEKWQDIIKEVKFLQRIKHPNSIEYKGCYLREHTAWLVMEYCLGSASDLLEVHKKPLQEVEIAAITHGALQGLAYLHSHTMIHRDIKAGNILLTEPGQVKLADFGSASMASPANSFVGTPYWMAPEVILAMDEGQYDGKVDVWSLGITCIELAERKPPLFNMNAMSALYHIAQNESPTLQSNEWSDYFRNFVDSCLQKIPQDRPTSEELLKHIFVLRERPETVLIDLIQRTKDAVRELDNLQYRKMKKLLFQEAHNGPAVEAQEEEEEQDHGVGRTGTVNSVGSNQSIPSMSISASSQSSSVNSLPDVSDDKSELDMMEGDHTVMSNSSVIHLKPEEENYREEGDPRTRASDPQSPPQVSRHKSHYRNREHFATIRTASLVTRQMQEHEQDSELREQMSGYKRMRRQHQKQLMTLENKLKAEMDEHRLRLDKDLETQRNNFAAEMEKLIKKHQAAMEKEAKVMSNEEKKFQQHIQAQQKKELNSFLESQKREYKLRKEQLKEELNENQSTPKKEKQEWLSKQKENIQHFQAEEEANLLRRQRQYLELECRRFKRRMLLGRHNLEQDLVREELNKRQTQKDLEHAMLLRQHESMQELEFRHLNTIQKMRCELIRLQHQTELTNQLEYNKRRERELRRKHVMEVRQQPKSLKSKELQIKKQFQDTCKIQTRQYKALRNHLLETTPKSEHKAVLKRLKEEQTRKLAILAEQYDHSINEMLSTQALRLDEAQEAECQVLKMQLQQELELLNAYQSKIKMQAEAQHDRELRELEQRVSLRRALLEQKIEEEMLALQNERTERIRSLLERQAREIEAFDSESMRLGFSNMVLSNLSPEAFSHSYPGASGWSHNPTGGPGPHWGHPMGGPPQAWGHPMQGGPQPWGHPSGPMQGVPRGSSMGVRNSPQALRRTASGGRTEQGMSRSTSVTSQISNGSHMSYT
Sequence of Tyrosine-protein kinase Fes/Fps (Homo sapiens) (P07332 whole entry, the tested form may be a part): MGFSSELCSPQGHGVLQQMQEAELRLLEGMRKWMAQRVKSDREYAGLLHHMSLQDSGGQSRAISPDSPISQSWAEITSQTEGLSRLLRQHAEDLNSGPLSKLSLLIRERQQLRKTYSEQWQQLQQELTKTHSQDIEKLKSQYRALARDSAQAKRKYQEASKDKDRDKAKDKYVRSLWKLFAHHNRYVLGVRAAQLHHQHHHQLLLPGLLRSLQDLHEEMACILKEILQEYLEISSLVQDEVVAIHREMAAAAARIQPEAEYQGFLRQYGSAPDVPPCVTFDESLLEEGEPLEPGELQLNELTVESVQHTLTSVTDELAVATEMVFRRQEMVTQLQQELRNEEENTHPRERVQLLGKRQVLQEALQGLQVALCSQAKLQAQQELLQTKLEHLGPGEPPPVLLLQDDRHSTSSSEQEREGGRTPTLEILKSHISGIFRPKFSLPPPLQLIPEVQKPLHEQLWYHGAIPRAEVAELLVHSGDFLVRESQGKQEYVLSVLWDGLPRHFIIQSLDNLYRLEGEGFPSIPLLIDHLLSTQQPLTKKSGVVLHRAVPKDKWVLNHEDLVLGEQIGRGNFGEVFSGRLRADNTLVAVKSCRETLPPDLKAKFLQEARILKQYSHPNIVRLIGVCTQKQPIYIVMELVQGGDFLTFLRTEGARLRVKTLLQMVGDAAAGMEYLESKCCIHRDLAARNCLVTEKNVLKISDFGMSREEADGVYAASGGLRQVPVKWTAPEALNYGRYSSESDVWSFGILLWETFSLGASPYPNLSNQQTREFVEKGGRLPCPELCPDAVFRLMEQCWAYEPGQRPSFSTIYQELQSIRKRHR
Sequence of Serine/threonine-protein kinase Nek6 (Homo sapiens) (Q9HC98 whole entry, the tested form may be a part): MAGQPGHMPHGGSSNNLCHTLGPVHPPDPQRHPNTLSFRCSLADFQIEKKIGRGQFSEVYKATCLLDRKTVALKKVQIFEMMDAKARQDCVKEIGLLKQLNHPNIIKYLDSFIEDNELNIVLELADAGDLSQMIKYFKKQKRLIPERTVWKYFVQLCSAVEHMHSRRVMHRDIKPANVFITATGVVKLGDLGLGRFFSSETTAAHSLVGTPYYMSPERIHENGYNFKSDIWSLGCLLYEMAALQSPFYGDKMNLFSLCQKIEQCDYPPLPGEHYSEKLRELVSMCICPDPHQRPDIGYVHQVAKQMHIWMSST
Sequence of Serine/threonine-protein kinase RIO1 (Homo sapiens) (Q9BRS2 whole entry, the tested form may be a part): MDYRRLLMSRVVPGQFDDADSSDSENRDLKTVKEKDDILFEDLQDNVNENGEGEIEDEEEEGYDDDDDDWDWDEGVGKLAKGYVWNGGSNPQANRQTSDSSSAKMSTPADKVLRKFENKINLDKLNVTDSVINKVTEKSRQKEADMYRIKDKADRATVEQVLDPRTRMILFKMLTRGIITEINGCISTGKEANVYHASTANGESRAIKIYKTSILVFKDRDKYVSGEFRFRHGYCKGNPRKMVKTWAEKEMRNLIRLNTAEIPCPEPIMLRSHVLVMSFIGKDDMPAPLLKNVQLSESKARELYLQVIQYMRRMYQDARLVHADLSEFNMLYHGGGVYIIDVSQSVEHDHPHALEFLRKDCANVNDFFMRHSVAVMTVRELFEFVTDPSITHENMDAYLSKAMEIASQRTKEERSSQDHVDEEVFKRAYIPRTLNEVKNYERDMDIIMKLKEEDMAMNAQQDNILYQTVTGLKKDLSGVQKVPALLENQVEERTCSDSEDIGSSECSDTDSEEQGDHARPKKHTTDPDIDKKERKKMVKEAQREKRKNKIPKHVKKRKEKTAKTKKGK
Sequence of Serine/threonine-protein kinase N2 (Homo sapiens) (Q16513 whole entry, looked up, the tested form may be a part): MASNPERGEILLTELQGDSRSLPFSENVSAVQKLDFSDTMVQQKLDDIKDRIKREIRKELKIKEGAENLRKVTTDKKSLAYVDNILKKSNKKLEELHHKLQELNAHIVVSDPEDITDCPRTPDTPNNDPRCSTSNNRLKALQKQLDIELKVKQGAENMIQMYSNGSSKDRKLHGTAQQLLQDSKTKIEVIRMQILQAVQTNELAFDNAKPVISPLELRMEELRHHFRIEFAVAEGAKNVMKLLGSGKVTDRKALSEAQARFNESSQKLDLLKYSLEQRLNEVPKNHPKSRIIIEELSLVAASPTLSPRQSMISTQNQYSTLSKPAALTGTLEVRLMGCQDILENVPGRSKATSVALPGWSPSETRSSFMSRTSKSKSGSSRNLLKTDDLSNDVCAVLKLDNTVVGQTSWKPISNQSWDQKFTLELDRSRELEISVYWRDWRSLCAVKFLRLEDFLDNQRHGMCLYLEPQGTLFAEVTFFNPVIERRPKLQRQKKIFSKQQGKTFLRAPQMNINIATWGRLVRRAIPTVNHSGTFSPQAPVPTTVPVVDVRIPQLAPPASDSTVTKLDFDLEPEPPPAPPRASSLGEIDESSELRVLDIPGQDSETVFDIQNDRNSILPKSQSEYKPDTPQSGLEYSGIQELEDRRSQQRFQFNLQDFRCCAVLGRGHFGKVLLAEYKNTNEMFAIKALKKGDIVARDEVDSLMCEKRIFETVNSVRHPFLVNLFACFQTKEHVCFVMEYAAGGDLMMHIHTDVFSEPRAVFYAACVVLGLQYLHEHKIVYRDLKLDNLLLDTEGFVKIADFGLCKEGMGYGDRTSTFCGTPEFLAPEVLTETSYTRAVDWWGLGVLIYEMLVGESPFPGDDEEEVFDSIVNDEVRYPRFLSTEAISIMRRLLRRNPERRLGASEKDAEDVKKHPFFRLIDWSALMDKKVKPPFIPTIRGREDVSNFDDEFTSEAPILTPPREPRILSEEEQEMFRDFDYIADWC
Sequence of Homeodomain-interacting protein kinase 3 (Homo sapiens) (Q9H422 whole entry, looked up, the tested form may be a part): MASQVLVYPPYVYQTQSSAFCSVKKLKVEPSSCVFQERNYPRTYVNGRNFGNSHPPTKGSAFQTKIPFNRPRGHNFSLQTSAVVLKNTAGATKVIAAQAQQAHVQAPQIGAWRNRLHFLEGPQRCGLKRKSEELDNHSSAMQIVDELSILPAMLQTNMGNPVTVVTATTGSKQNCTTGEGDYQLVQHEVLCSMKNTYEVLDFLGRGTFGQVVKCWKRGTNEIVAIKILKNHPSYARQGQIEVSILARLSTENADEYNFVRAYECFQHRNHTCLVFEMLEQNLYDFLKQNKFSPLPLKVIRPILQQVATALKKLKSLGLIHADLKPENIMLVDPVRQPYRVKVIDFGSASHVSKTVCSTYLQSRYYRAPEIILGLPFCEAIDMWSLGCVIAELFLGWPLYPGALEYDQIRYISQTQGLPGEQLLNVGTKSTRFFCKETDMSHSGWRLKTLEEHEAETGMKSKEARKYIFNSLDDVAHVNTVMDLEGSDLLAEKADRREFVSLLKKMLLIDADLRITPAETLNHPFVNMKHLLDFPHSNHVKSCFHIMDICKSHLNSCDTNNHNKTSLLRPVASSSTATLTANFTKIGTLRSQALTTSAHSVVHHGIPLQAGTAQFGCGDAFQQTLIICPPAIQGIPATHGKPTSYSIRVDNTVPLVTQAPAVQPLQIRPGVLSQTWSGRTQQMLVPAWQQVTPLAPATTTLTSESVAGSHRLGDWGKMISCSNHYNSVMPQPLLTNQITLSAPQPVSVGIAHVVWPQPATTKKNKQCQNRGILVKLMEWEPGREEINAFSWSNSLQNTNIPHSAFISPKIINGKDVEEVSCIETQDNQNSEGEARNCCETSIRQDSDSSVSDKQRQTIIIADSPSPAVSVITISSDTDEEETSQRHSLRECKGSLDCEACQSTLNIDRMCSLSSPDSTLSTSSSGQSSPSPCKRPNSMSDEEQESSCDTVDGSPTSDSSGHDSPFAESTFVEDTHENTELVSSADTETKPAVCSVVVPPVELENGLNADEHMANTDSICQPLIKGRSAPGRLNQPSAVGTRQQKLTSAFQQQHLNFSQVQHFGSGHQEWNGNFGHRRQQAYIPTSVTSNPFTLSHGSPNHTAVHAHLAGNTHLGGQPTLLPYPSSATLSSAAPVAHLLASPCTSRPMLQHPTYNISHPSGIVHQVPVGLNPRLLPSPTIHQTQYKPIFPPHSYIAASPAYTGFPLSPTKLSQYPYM

With COCCN[C@H]1CC[C@H](Nc2cc(-c3csc(NCC4(C#N)CCOCC4)n3)c(Cl)cn2)CC1 the Ratio IC50 [1] was greater than 1000, the Activity [2] was 93% and the Activity [3] was 94%. It also gave an Activity [4] of 92%, an Activity [5] of 78% and an Activity [6] of 100%. For the same compound, the Activity [7] was 86%, the Activity [8] was 99% and the Activity [9] was 36%. It also gave an Activity [10] of 93%, an Activity [11] of 99% and an Activity [12] of 100%. It also gave an Activity [13] of 83%, a clearance [14] of 11.9 mL/min/kg and an Activity [15] of 0.3%. The Activity [16] was 90%, the Activity [17] was 100% and the Activity [18] was 79%. The Activity [19] was 98%, the Activity [20] was 1.8% and the Activity [21] was 93%.
